Laboratory results as given in ChEMBL document CHEMBL1155234, “Dialkylamino and nitrogen heterocyclic analogues of hexadecylphosphocholine and cetyltrimetylammonium bromide: effect of phosphate group and environment of the ammonium cation on their biological activity” (Eur J Med Chem, 2009).
≈ marks a conversion by molar mass, not a printed value.

What was measured:
Jurkat = assay: Cytotoxicity against human Jurkat cells after 72 hrs by MTT assay; format: functional, cell-based
Method in brief: (§1)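 MTT end-point assay. Cells were exposed to compound at 1×10^-4 to 1×10^-8 mol l⁻¹ final for 72 h. Seeding was 3×10^3 cells ml⁻¹ for A-549, MCF-7 and MDA-MB-231; 5×10^3 for HeLa; 1×10^4 for Jurkat and CCRF-CEM. Media were DMEM/10% FCS (A-549, MCF-7, MDA-MB-231) or RPMI-HEPES/10% FCS (others). Formazan was dissolved in SDS for 12 h and read at 540 nm against untreated control, in triplicate. IC50 was curve-fitted.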

CCRF-CEM = assay: Cytotoxicity against human CCRF-CEM cells after 72 hrs by MTT assay; format: functional, cell-based; method in brief: as §1
HeLa = assay: Cytotoxicity against human HeLa cells after 72 hrs by MTT assay; format: functional, cell-based; method in brief: as §1
MDA-MB-231 = assay: Cytotoxicity against human MDA-MB-231 cells after 72 hrs by MTT assay; format: functional, cell-based; conditions: MDA-MB-231, 72 h; method in brief: as §1
MCF7 = assay: Cytotoxicity against human MCF7 cells after 72 hrs by MTT assay; format: functional, cell-based; conditions: MCF7, 72 h; method in brief: as §1
A549 = assay: Cytotoxicity against human A549 cells after 72 hrs by MTT assay; format: functional, cell-based; conditions: A549, 72 h; method in brief: as §1
Candida albicans = assay: Antifungal activity against Candida albicans CCM 8186 assessed as inhibition of colony formation after 24 hrs; format: functional
Method in brief: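 C. albicans came from 24-h Sabouraud agar cultures and was suspended at 5×10^5 cells ml⁻¹ in physiological solution pH 7.2, adjusted to A540 = 0.35. It was mixed with aqueous compound and double-concentrated Sabouraud medium and incubated 24 h at 37 °C. Each well was then subcultured on Sabouraud agar for 24 h at 37 °C. MFC was the lowest concentration giving no colonies.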

Acanthamoeba lugdunensis = assay: Trophocidal activity against Acanthamoeba lugdunensis assessed as viability for 14 days by trypan blue exclusion assay; format: functional
Method in brief: (§2)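 Trophozoites were grown axenically in PYG medium and seeded at 2×10^5 cells ml⁻¹ (100 µl), then mixed with compound in PYG at 37 °C. APCs were tested at 25–800 µM (six levels) and QUATs at 7.25–100 µM (five levels). Viability was scored by trypan blue exclusion. Eradication was confirmed by transfer to fresh PYG with growth monitored for 14 days. MTC was the lowest concentration giving 100% eradication.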

[1] = Toxicity in human erythrocytes assessed as hemolysis after 1 hr; format: cell-based, Erythrocyte
Method in brief: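 Citrated human blood erythrocytes were washed three times in Ca/Mg-free PBS (2000g, 10 min) and resuspended in glucose-containing phosphate buffer, pH 7.4. They were diluted 1:10 into compound-containing buffer to a final 6.7–6.8×10^7 cells ml⁻¹ and incubated 1 h at 37 °C with shaking. After centrifugation, supernatant absorbance at 542 nm was compared with fully lysed controls (CTAB).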

Acanthamoeba castellanii = assay: Trophocidal activity against Acanthamoeba castellanii 1BU assessed as viability for 14 days by trypan blue exclusion assay; format: functional; method in brief: as §2
Acanthamoeba polyphaga = assay: Trophocidal activity against Acanthamoeba polyphaga 5SU assessed as viability for 14 days by trypan blue exclusion assay; format: functional; method in brief: as §2
Acanthamoeba lenticulata = assay: Trophocidal activity against Acanthamoeba lenticulata 72/2 assessed as viability for 14 days by trypan blue exclusion assay; format: functional; method in brief: as §2

Compound	IC50 (Jurkat)	IC50 (CCRF-CEM)	IC50 (HeLa)	IC50 (MDA-MB-231)	IC50 (MCF7)	IC50 (A549)	MFC (Candida albicans; CCM 8186, 24 h)	MTC (Acanthamoeba lugdunensis)	EC50 at 1 hr [1]	MTC (Acanthamoeba castellanii)	MTC (Acanthamoeba polyphaga)	MTC (Acanthamoeba lenticulata)	MFC (Candida albicans)
CCCCCCCCCCCCCCCCOP(=O)([O-])OCC[N+]1(C)CCCCCCC1	38.6 µM	43.8 µM	55 µM	45.6 µM	53.3 µM	55 µM	8 µM (≈ 3.81 µg/mL)	50 µM	30 µM	–	–	–	–
CCCCCCCCCCCCCCCC[N+](C)(CC)CC.[Br-]	0.8 µM	2.1 µM	1.38 µM	4.9 µM	0.65 µM	0.62 µM	10 µM	25 µM	40 µM	–	–	–	–
CCCCCCCCCCCCCCCCOP(=O)([O-])OCC[N+]1(C)CCCC1	10 µM	9.3 µM	46.2 µM	37.9 µM	39.3 µM	53.2 µM	8 µM (≈ 3.47 µg/mL)	200 µM	30 µM	–	–	–	–
CCCCCCCCCCCCCCCC[N+]1(C)CCCCCC1.[Br-]	0.8 µM	1 µM	1.82 µM	2.84 µM	0.72 µM	0.67 µM	9 µM	12.5 µM	35 µM	–	–	–	–
CCCCCCCCCCCCCCCCOP(=O)([O-])OCC[N+]1(C)CCCCCC1	18.2 µM	9.8 µM	53.1 µM	49.8 µM	51.5 µM	55.1 µM	8 µM (≈ 3.69 µg/mL)	50 µM	25 µM	–	–	–	–
CCCCCCCCCCCCCCCCOP(=O)([O-])OCC[N+](C)(C)C [MILTEFOSINE]	10 µM	13.5 µM	41.6 µM	37.6 µM	39.2 µM	44.7 µM	4 µM (≈ 1.63 µg/mL)	400 µM	30 µM	31.25 µM	31.25 µM	20 µM	–
CCCCCCCCCCCCCCCC[N+]1(C)CCOCC1.[Br-]	3.57 µM	4.16 µM	5.61 µM	5.75 µM	0.89 µM	0.87 µM	24 µM	50 µM	45 µM	–	–	–	–
CCCCCCCCCCCCCCCC[N+](C)(CCCC)CCCC.[Br-]	0.76 µM	0.91 µM	0.9 µM	2.55 µM	0.68 µM	0.64 µM	9 µM	25 µM	25 µM	–	–	–	–
CCCCCCCCCCCCCCCCOP(=O)([O-])OCC[N+](C)(CC)CC	19.6 µM	9 µM	49.4 µM	34.4 µM	53.7 µM	59.4 µM	4 µM (≈ 1.74 µg/mL)	200 µM	30 µM	–	–	–	–
CCCCCCCCCCCCCCCCOP(=O)([O-])OCC[N+](C)(CCC)CCC	28.6 µM	19.2 µM	55 µM	40.6 µM	50.6 µM	55 µM	16 µM (≈ 7.42 µg/mL)	400 µM	30 µM	–	–	–	–
Cetyltrimethylammonium bromide	–	–	–	–	–	–	–	25 µM	–	–	–	–	21 µM
CCCCCCCCCCCCCCCCOP(=O)([O-])OCC[N+]1(C)CCOCC1	7.7 µM	8.25 µM	21.7 µM	11.4 µM	22.4 µM	42 µM	8 µM (≈ 3.6 µg/mL)	200 µM	30 µM	–	–	–	–
CCCCCCCCCCCCCCCC[N+]1(C)CCCCCCC1.[Br-]	0.78 µM	1 µM	1.43 µM	4.12 µM	0.94 µM	0.85 µM	9 µM	12.5 µM	30 µM	–	–	–	–
CCCCCCCCCCCCCCCC[N+]1(C)CCCC1.[Br-]	0.82 µM	1.35 µM	2.29 µM	3.8 µM	0.62 µM	0.53 µM	10 µM	12.5 µM	35 µM	–	–	–	–
CCCCCCCCCCCCCCCC[N+](C)(CCC)CCC.[Br-]	0.85 µM	1.96 µM	1.68 µM	4.27 µM	0.8 µM	0.75 µM	19 µM	25 µM	30 µM	–	–	–	–
CCCCCCCCCCCCCCCCOP(=O)([O-])OCC[N+]1(C)CCCCC1	14 µM	11.2 µM	57.2 µM	51.7 µM	54.8 µM	> 100 µM	8 µM (≈ 3.58 µg/mL)	200 µM	25 µM	–	–	–	–
CCCCCCCCCCCCCCCC[N+]1(C)CCCCC1.[Br-]	0.72 µM	0.92 µM	1.47 µM	3.86 µM	0.59 µM	0.63 µM	10 µM	12.5 µM	35 µM	–	–	–	–
